The species named for one data set is Rattus norvegicus. Briefly: Second order rate constant for inactivation of rat cathepsin B. The settings on record: in vitro. An outline of the steps: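 Recombinant rat cathepsin B expressed in yeast, activated 15 min on ice in buffer containing 1 mM DTT. Continuous assay at pH 6.0: 50 mM phosphate, 200 mM NaCl, 5 mM EDTA, 10% v/v acetonitrile, 0.5 mM DTT. Substrate CbzPheArgMCA; fluorescence (ex 380, em 440 nm) followed until complete inactivation (typically 5–30 min) to obtain first-order kobs.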

Data set [1] in a line: ratio of cathepsin B/papain. The method in brief: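 Both enzymes were run in a continuous CbzPheArgMCA fluorescence assay in 50 mM phosphate, 200 mM NaCl, 5 mM EDTA and 10% acetonitrile. Recombinant rat cathepsin B was run at pH 6.0 with 0.5 mM DTT. Papain was run at pH 6.5. In each case kobs was followed until complete inactivation.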
The next data set concerns the target papain (Carica papaya) (UniProt P00784). Briefly: Second order rate constant for inactivation of papain. The settings on record: in vitro.

Take `CCOC(=O)[C@H]1O[C@H]1C(=O)N[C@@H](CC(C)C)C(=O)N1CCC[C@H]1C(=O)O`: the results for the kinact/Ki in the data set listed under Rattus norvegicus and on papain (Carica papaya) were 13800 M⁻¹ s⁻¹ and 760 M⁻¹ s⁻¹, respectively. Besides, the Ratio in data set [1] is 18.

As for `CC(C)CNC(=O)[C@H]1O[C@H]1C(=O)N[C@@H](CC(C)C)C(=O)N1CCC[C@H]1C(=O)O`, the results for the kinact/Ki in the data set listed under Rattus norvegicus and at papain (Carica papaya) were 52000 M⁻¹ s⁻¹ and 558 M⁻¹ s⁻¹, respectively. Besides, the Ratio in data set [1] was found to be 93.

In the case of `CC(C)C[C@H](NC(=O)[C@@H]1O[C@@H]1C(=O)O)C(=O)N1CCC[C@H]1C(=O)OCc1ccccc1`, the kinact/Ki in the data set listed under Rattus norvegicus amounted to 8700 M⁻¹ s⁻¹; on papain (Carica papaya), 176000 M⁻¹ s⁻¹. In data set [1], the Ratio is given as 0.05.

For the compound `CCOC(=O)[C@H]1O[C@H]1C(=O)N[C@@H](CC(C)C)C(=O)N1CCC[C@H]1C(=O)OCc1ccccc1`, the values for the kinact/Ki in the data set listed under Rattus norvegicus and on papain (Carica papaya) were 30 M⁻¹ s⁻¹ and 110 M⁻¹ s⁻¹, respectively. In data set [1], the Ratio was 0.3.

Take `CC(C)CNC(=O)[C@H]1O[C@H]1C(=O)N[C@@H](CC(C)C)C(=O)N1CCC[C@H]1C(=O)OCc1ccccc1`: the values for the kinact/Ki in the data set filed under Rattus norvegicus and on papain (Carica papaya) were 206 M⁻¹ s⁻¹ and 2070 M⁻¹ s⁻¹, respectively. Further, the Ratio in data set [1] is recorded as 0.1.

For the compound `CC(C)C[C@H](NC(=O)[C@@H]1O[C@@H]1C(=O)O)C(=O)N1CCC[C@H]1C(=O)O`, the figures for the kinact/Ki in the data set listed under Rattus norvegicus and on papain (Carica papaya) were 2200 M⁻¹ s⁻¹ and 30000 M⁻¹ s⁻¹, respectively. For the same compound, the Ratio in data set [1] was 0.07.

For the origin of these results see ChEMBL document CHEMBL1126618, “Epoxysuccinyl dipeptides as selective inhibitors of cathepsin B” (J Med Chem, 1993).
